What all share (type): functional
Assay [1] has as its system Rattus norvegicus. The assay is described as follows: Effect on plasma growth hormone in anesthetized rat at a dose of 50 ug/100 g of body weight. Put shortly:
(§1)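 Male Charles River rats (175–350 g) anesthetized with sodium pentobarbital (6 mg/100 g body wt); 30 min later, 6–9 per group received a single subcutaneous 0.5-mL injection of saline, GRF(1-29)NH₂ reference, or one of two analogue doses. Jugular vein blood was drawn 15 min post-injection, and plasma GH was measured by radioimmunoassay, reported as ng/mL ± SE.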

Assay [2] concerns Rattus norvegicus. The assay is described as follows: Percent growth hormone releasing activity in anesthetized rat relative to hpGRF (1-29)NH2. Put shortly:
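In pentobarbital-anesthetized male Charles River rats (6–9/group), two subcutaneous analogue doses and GRF(1-29)NH₂ reference doses were given. Plasma GH was measured by radioimmunoassay in jugular blood taken 15 min post-injection. Relative potency with 95% confidence limits came from a four-point assay design by Pugsley's method. Not active means no activity at the doses tested.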

In assay [3] the test system is Rattus norvegicus. Put plainly: Effect on plasma growth hormone in anesthetized rat at a dose of 125 ug/100 g of body weight. Put shortly:
as §1

In assay [4] the test system is Rattus norvegicus. The assay is described as follows: Effect on plasma growth hormone in anesthetized rat at a dose of 1 ug/100 g of body weight. Put shortly: as §1
Assay [5] concerns Rattus norvegicus. The assay is described as follows: Effect on plasma growth hormone in anesthetized rat at a dose of 0.4 ug/100 g of body weight. In short, it runs like this:
as §1

This passage reports Activity results from ChEMBL document CHEMBL1122887, “Structure-activity studies on the N-terminal region of growth hormone releasing factor” (1985).

With `CC[C@H](C)[C@H](NC(=O)[C@H](C)NC(=O)[C@H](CC(=O)O)NC(=O)[C@@H](C)NC(=O)[C@@H](Cc1ccc(O)cc1)NC(C)=O)C(=O)N[C@@H](Cc1ccccc1)C(=O)N[C@H](C(=O)N[C@@H](CC(N)=O)C(=O)N[C@@H](CO)C(=O)N[C@@H](Cc1ccc(O)cc1)C(=O)N[C@@H](CCCN=C(N)N)C(=O)N[C@@H](CCCCN)C(=O)N[C@H](C(=O)N[C@@H](CC(C)C)C(=O)NCC(=O)N[C@@H](CCC(N)=O)C(=O)N[C@@H](CC(C)C)C(=O)N[C@@H](CO)C(=O)N[C@@H](C)C(=O)N[C@@H](CCCN=C(N)N)C(=O)N[C@@H](CCCCN)C(=O)N[C@@H](CC(C)C)C(=O)N[C@@H](CC(C)C)C(=O)N[C@@H](CCC(N)=O)C(=O)N[C@@H](CC(=O)O)C(=O)N[C@H](C(=O)N[C@@H](CCSC)C(=O)N[C@@H](CO)C(=O)N[C@@H](CCCN=C(N)N)C(N)=O)[C@@H](C)CC)C(C)C)[C@@H](C)O` (stereo in doubt; 5), the Activity in the assay on Rattus norvegicus [1] is 435 ng/mL; with Rattus norvegicus [2], less than 5%; with Rattus norvegicus [3], 670 ng/mL.

With `CC[C@H](C)[C@H](NC(=O)[C@H](C)NC(=O)[C@H](CC(=O)O)NC(=O)[C@@H](C)NC(=O)[C@H](Cc1ccc(O)cc1)NC(C)=O)C(=O)N[C@@H](Cc1ccccc1)C(=O)N[C@H](C(=O)N[C@@H](CC(N)=O)C(=O)N[C@@H](CO)C(=O)N[C@@H](Cc1ccc(O)cc1)C(=O)N[C@@H](CCCN=C(N)N)C(=O)N[C@@H](CCCCN)C(=O)N[C@H](C(=O)N[C@@H](CC(C)C)C(=O)NCC(=O)N[C@@H](CCC(N)=O)C(=O)N[C@@H](CC(C)C)C(=O)N[C@@H](CO)C(=O)N[C@@H](C)C(=O)N[C@@H](CCCN=C(N)N)C(=O)N[C@@H](CCCCN)C(=O)N[C@@H](CC(C)C)C(=O)N[C@@H](CC(C)C)C(=O)N[C@@H](CCC(N)=O)C(=O)N[C@@H](CC(=O)O)C(=O)N[C@H](C(=O)N[C@@H](CCSC)C(=O)N[C@@H](CO)C(=O)N[C@@H](CCCN=C(N)N)C(N)=O)[C@@H](C)CC)C(C)C)[C@@H](C)O`, the results for the Activity in the assay on Rattus norvegicus [4], in the assay on Rattus norvegicus [5] and with Rattus norvegicus [2] were 2496 ng/mL, 1300 ng/mL and 2558%, respectively.
